{
  "source": "ChEMBL document CHEMBL1649574",
  "about": "“Prevalence and characterization of heterogeneous vancomycin-intermediate Staphylococcus aureus isolates from 14 cities in China” (2009)",
  "type_in_all_cases": "functional",
  "key": {"Staphylococcus aureus [1]": {"system": "Staphylococcus aureus", "experiment": "Antimicrobial activity against vancomycin-susceptible Staphylococcus aureus by agar dilution method", "procedure,_shortened": "(§1)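 Agar-dilution MICs were measured on a subset of 200 blood MRSA isolates from China. Agents: oxacillin, rifampin, gentamicin, levofloxacin, erythromycin, vancomycin, teicoplanin, tigecycline, ceftobiprole and linezolid. Phenotype came from the PAP-AUC ratio of each isolate to S. aureus Mu3 (VSSA <0.9; hVISA 0.9 to 1.3; VISA ≥1.3), read on BHI agar with 0 to 8.0 mg/liter vancomycin after 48 h at 35°C.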"}, "Staphylococcus aureus [2]": {"system": "Staphylococcus aureus", "experiment": "Antimicrobial activity against heterogeneous vancomycin-intermediate Staphylococcus aureus assessed as susceptible isolates by agar dilution method", "procedure,_shortened": "(§2)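 MICs by agar dilution for all 200 MRSA blood isolates (oxacillin, rifampin, gentamicin, levofloxacin, erythromycin, vancomycin, teicoplanin, tigecycline, ceftobiprole, linezolid). Isolates were grouped by PAP-AUC ratio against S. aureus Mu3: below 0.9 VSSA, 0.9 to 1.3 hVISA, 1.3 or more VISA.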"}, "Staphylococcus aureus [3]": {"system": "Staphylococcus aureus", "experiment": "Antimicrobial activity against heterogeneous vancomycin-intermediate Staphylococcus aureus assessed as growth inhibition at 2 times MIC", "design": "scale not given: the % may be the effect or the level left"}, "Staphylococcus aureus [4]": {"system": "Staphylococcus aureus", "experiment": "Antimicrobial activity against heterogeneous vancomycin-susceptible Staphylococcus aureus assessed as susceptible isolates by agar dilution method", "procedure,_shortened": "as §2"}, "Staphylococcus aureus [5]": {"system": "Staphylococcus aureus", "experiment": "Antimicrobial activity against vancomycin-susceptible Staphylococcus aureus assessed as growth inhibition at 0.25 times MIC", "design": "scale not given: the % may be the effect or the level left"}, "Staphylococcus aureus [6]": {"system": "Staphylococcus aureus", "experiment": "Antimicrobial activity against heterogeneous vancomycin-susceptible Staphylococcus aureus assessed as resistant isolates by agar dilution method"}, "Staphylococcus aureus [7]": {"system": "Staphylococcus aureus", "experiment": "Antimicrobial activity against vancomycin-susceptible Staphylococcus aureus assessed as growth inhibition at 0.5 times MIC", "design": "scale not given: the % may be the effect or the level left"}, "Staphylococcus aureus [8]": {"system": "Staphylococcus aureus", "experiment": "Antimicrobial activity against heterogeneous vancomycin-intermediate Staphylococcus aureus assessed as growth inhibition at 0.25 times MIC", "design": "scale not given: the % may be the effect or the level left"}, "Staphylococcus aureus [9]": {"system": "Staphylococcus aureus", "experiment": "Antimicrobial activity against vancomycin-susceptible Staphylococcus aureus assessed as growth inhibition at 2 times MIC", "design": "scale not given: the % may be the effect or the level left"}, "Staphylococcus aureus [10]": {"system": "Staphylococcus aureus", "experiment": "Antimicrobial activity against heterogeneous vancomycin-susceptible Staphylococcus aureus assessed as intermediate isolates by agar dilution method"}, "Staphylococcus aureus [11]": {"system": "Staphylococcus aureus", "experiment": "Antimicrobial activity against heterogeneous vancomycin-intermediate Staphylococcus aureus assessed as growth inhibition at 0.5 times MIC", "design": "scale not given: the % may be the effect or the level left"}, "Staphylococcus aureus [12]": {"system": "Staphylococcus aureus", "experiment": "Antimicrobial activity against heterogeneous vancomycin-intermediate Staphylococcus aureus assessed as growth inhibition at 16 times MIC", "design": "scale not given: the % may be the effect or the level left"}, "Staphylococcus aureus [13]": {"system": "Staphylococcus aureus", "experiment": "Antimicrobial activity against heterogeneous vancomycin-intermediate Staphylococcus aureus assessed as growth inhibition at 4 times MIC", "design": "scale not given: the % may be the effect or the level left"}, "Staphylococcus aureus [14]": {"system": "Staphylococcus aureus", "experiment": "Antimicrobial activity against vancomycin-susceptible Staphylococcus aureus assessed as growth inhibition at 4 times MIC", "design": "scale not given: the % may be the effect or the level left"}, "Staphylococcus aureus [15]": {"system": "Staphylococcus aureus", "experiment": "Antimicrobial activity against heterogeneous vancomycin-intermediate Staphylococcus aureus assessed as growth inhibition at MIC", "design": "scale not given: the % may be the effect or the level left"}, "Staphylococcus aureus [16]": {"system": "Staphylococcus aureus", "experiment": "Antimicrobial activity against heterogeneous vancomycin-intermediate Staphylococcus aureus by agar dilution method", "procedure,_shortened": "as §1"}, "Staphylococcus aureus [17]": {"system": "Staphylococcus aureus", "experiment": "Antimicrobial activity against vancomycin-susceptible Staphylococcus aureus assessed as growth inhibition at MIC", "design": "scale not given: the % may be the effect or the level left"}, "Staphylococcus aureus [18]": {"system": "Staphylococcus aureus", "experiment": "Antimicrobial activity against vancomycin-susceptible Staphylococcus aureus assessed as growth inhibition at 0.125 times MIC", "design": "scale not given: the % may be the effect or the level left"}, "Staphylococcus aureus [19]": {"system": "Staphylococcus aureus", "experiment": "Antimicrobial activity against vancomycin-susceptible Staphylococcus aureus assessed as growth inhibition at 16 times MIC", "design": "scale not given: the % may be the effect or the level left"}, "Staphylococcus aureus [20]": {"system": "Staphylococcus aureus", "experiment": "Antimicrobial activity against heterogeneous vancomycin-intermediate Staphylococcus aureus assessed as intermediate isolates by agar dilution method", "procedure,_shortened": "as §2"}, "Staphylococcus aureus [21]": {"system": "Staphylococcus aureus", "experiment": "Antimicrobial activity against heterogeneous vancomycin-intermediate Staphylococcus aureus assessed as resistant isolates by agar dilution method"}, "Staphylococcus aureus [22]": {"system": "Staphylococcus aureus", "experiment": "Antimicrobial activity against heterogeneous vancomycin-intermediate Staphylococcus aureus assessed as growth inhibition at 0.125 times MIC", "design": "scale not given: the % may be the effect or the level left"}},
  "data": [
    {"smiles": "CN[C@H](CC(C)C)C(=O)N[C@H]1C(=O)N[C@@H](CC(N)=O)C(=O)N[C@H]2C(=O)N[C@H]3C(=O)N[C@H](C(=O)N[C@H](C(=O)O)c4cc(O)cc(O)c4-c4cc3ccc4O)[C@H](O)c3ccc(c(Cl)c3)Oc3cc2cc(c3O[C@@H]2O[C@H](CO)[C@@H](O)[C@H](O)[C@H]2O[C@H]2C[C@](C)(N)[C@H](O)[C@H](C)O2)Oc2ccc(cc2Cl)[C@H]1O", "note": "[VANCOMYCIN]", "values": [
      {"measurement": "MIC50", "setting": "Staphylococcus aureus [1]", "result": 1, "unit": "µg/mL"},
      {"measurement": "MIC90", "setting": "Staphylococcus aureus [1]", "result": 1, "unit": "µg/mL"},
      {"measurement": "Activity", "setting": "Staphylococcus aureus [2]", "result": 96.3, "unit": "%"},
      {"measurement": "Activity", "setting": "Staphylococcus aureus [3]", "result": 96.3, "unit": "%"},
      {"measurement": "Activity", "setting": "Staphylococcus aureus [4]", "result": 100, "unit": "%"},
      {"measurement": "Activity", "setting": "Staphylococcus aureus [5]", "result": 0, "unit": "%"},
      {"measurement": "Activity", "setting": "Staphylococcus aureus [6]", "result": 0, "unit": "%"},
      {"measurement": "Activity", "setting": "Staphylococcus aureus [7]", "result": 35.8, "unit": "%"},
      {"measurement": "Activity", "setting": "Staphylococcus aureus [8]", "result": 0, "unit": "%"},
      {"measurement": "Activity", "setting": "Staphylococcus aureus [9]", "result": 100, "unit": "%"},
      {"measurement": "Activity", "setting": "Staphylococcus aureus [10]", "result": 0, "unit": "%"},
      {"measurement": "Activity", "setting": "Staphylococcus aureus [11]", "result": 3.7, "unit": "%"},
      {"measurement": "Activity", "setting": "Staphylococcus aureus [12]", "result": 100, "unit": "%"},
      {"measurement": "Activity", "setting": "Staphylococcus aureus [13]", "result": 100, "unit": "%"},
      {"measurement": "Activity", "setting": "Staphylococcus aureus [14]", "result": 100, "unit": "%"},
      {"measurement": "Activity", "setting": "Staphylococcus aureus [15]", "result": 85.2, "unit": "%"},
      {"measurement": "MIC50", "setting": "Staphylococcus aureus [16]", "result": 1, "unit": "µg/mL"},
      {"measurement": "MIC90", "setting": "Staphylococcus aureus [16]", "result": 2, "unit": "µg/mL"},
      {"measurement": "Activity", "setting": "Staphylococcus aureus [17]", "result": 99.4, "unit": "%"},
      {"measurement": "Activity", "setting": "Staphylococcus aureus [18]", "result": 0, "unit": "%"},
      {"measurement": "Activity", "setting": "Staphylococcus aureus [19]", "result": 100, "unit": "%"},
      {"measurement": "Activity", "setting": "Staphylococcus aureus [20]", "result": 3.7, "unit": "%"},
      {"measurement": "Activity", "setting": "Staphylococcus aureus [21]", "result": 0, "unit": "%"},
      {"measurement": "Activity", "setting": "Staphylococcus aureus [22]", "result": 0, "unit": "%"}
    ]}
  ]
}
